Screening results as filed in PubChem BioAssay.
HEK293 NFkB inh: lowers PMA/ionomycin-induced NF-kB signal in HEK293 cells; HEK-293 NF-kB luciferase reporter, luminescence; inhibition, % at 3 µM; 62,000 compounds, 0.21% hits;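 active means inhibition above the mean of all tested compounds plus 3 SD, cut at about 40% in these data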
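System: NF-kB luciferase reporter HEK-293 cells | Replication: Single test | Control set: DMSO vs reference inhibitor | Evaluation: % inhibition | Schedule: 1 h pretreatment, 16 h stimulation, 37 °C | Probe or stimulus: PMA with ionomycin | Compound dosing: One dose, 3 µM | Detection: Luciferase luminescence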
BAP1 block: human BAP1 deubiquitinase inhibition; calls only at 20 µM; 72,000 compounds, 0.48% hits; recombinant BAP1, Ub-AMC hydrolysis fluorescence kinetic; active compounds read low;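 active means activity remaining at or below 50% of control, provided the compound also passes the data quality filters; inactive means the rest, including low values that fail the filters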
D1 mod: D1 dopamine receptor (human) allosteric modulation. P21728. HEK293 D1, CRE-luciferase, dopamine EC30 potentiation; actives deviate in either direction. B-score at 10 µM. 58,000 compounds, 5.9% hits;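 active means luminescence count or its row- and column-corrected plate score outside the 99.7% band of the plate's sample wells, on either side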
Target sequence (P21728 whole entry, looked up): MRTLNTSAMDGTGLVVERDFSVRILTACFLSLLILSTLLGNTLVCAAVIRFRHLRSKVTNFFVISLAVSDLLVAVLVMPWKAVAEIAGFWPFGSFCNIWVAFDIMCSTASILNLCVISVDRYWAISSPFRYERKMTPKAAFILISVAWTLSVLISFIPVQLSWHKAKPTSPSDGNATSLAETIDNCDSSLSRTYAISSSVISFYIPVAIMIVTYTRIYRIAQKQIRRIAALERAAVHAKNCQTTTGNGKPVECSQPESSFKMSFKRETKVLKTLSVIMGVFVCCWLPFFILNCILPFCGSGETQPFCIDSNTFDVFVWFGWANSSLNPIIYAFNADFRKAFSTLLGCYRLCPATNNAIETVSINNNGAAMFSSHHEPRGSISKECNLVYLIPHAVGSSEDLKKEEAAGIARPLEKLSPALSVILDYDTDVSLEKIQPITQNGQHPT
DAT uptake mod: changed human dopamine transporter uptake under cocaine IC80; AID 449768; Q01959; LLC-PK1 hDAT cells, [14C]-dopamine uptake with cocaine IC80; actives deviate in either direction; B-score at 10 µM; 110,000 compounds, 1.3% hits;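 active means Z score or B-score, a plate-position-corrected score, falls beyond the plate's 99.7% confidence bounds, in either direction; inactive means both scores lie inside the 99.7% bounds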
M1 antag: antagonists of rat M1 muscarinic receptor; P08482; CHO-M1 cells, Fluo-4 calcium, ACh EC80 antagonist mode; active compounds read low; B-score at 10 µM; 64,000 compounds, 3.4% hits; AID 628;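 active means calcium fluorescence response, raw or row-and-column corrected B-score, differing from the plate sample mean either way at a set confidence level, mostly lower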
M1 agonist: M1 muscarinic receptor agonism; CHO-M1 cells, Fluo-4 calcium fluorescence, agonist mode; active compounds read high; B-score at 10 µM; 64,000 compounds, 3% hits;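 active means fluorescence rise, raw or as B-score row- and column-corrected plate score, outside the 99.7% band of its plate's samples, either direction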
D1 mod confirm: confirmation of human D1 dopamine receptor allosteric modulators; shares compounds with D1 mod; HEK293 D1 CRE-luciferase, dopamine EC30 potentiation; active compounds read high; luminescence at 10 µM; 2,200 compounds, 88% hits; AID 642;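 active means luminescence in either of two replicates above the same-plate mean plus 3 SD of the low-dose dopamine control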
D1 ag no DA: activates D1 CRE-luciferase signal without dopamine present; luminescence at 10 µM; 1,900 compounds, 0.8% hits; shares compounds with D1 mod; HEK293 D1 CRE-luciferase, luminescence, no dopamine; active compounds read high; in the data active means luminescence above about 3900
Isoprot counter: isoproterenol response counter-screen activity for D1 modulators. HEK293 D1 CRE-luciferase, isoproterenol EC30 counter-screen. AID 647. 2,200 compounds, 63% hits. calls only at 10 µM. shares compounds with D1 mod;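 active means luminescence in either replicate above plate mean of wells with a partly effective reference agonist dose plus 3 SD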;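 further: isoproterenol raises cAMP through native beta-adrenoceptor Gs so signal bypasses D1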
A number is an active result; i = inactive; nt = no result given; + = active, no number. Compounds with a hit are over-represented: about 7.2% of the library has one in this group of screens.

SMILES | HEK293 NFkB inh | BAP1 block | D1 mod | DAT uptake mod | M1 antag | M1 agonist | D1 mod confirm | D1 ag no DA | Isoprot counter
CC(=O)Nc1cc(C(=O)N2CCOCC2)ccc1S(=O)(=O)c1ccc(C)cc1 | i | i | 5.6 | i | i | i | i | i | i
CCc1nc2oc3ccccc3c(=O)c2c(=O)n1CCOC | i | i | i | i | i | i | nt | nt | nt
COc1ccc(OC)c2sc(NC(=O)C3CC3)nc12 | i | i | 3.9 | i | i | i | 10100 | nt | i
c1ccc(N2CC[N+]3(CCCC3)CC2)nc1 | i | i | i | i | i | i | nt | nt | nt
O=C1N=C(c2ccccc2)C(c2ccccc2)N1 (centres undefined) | nt | nt | 8.8 | i | i | i | 22264 | 20356 | +
O=C1CC(c2ccc3c(c2)OCO3)c2cc3c(cc2N1)OCCO3 (centres undefined) | i | i | 11 | -2.8 | i | i | 11940 | i | +
O=C(Nc1cccc2ccccc12)c1ccc2c(c1)C(=O)N(c1ccc(I)cc1)C2=O | nt | i | nt | nt | nt | nt | nt | nt | nt
CC1=C(C(=O)Nc2ccccc2)C(c2ccc(C(F)(F)F)cc2)NC(=S)N1 (centres undefined) | nt | i | nt | nt | nt | nt | nt | nt | nt
COc1ccc(S(=O)(=O)N2CCCCCC2)cc1C(=O)OCc1c(C)noc1C | i | i | 4.3 | i | i | i | 9164 | i | +
COc1ccc(-c2c3c(=O)n(C)c(=O)n(C)c3cn2C2CCCCC2)cc1 | i | i | 7.7 | i | i | i | 15660 | i | +
COC(=O)C1=C(C)N(C)C(=S)NC1c1ccc(OC)c(OC)c1 (centres undefined) | nt | i | nt | nt | nt | nt | nt | nt | nt
CC(=O)c1c(Cl)nc2ccc(Cl)cc2c1-c1ccccc1 | nt | i | nt | nt | nt | nt | nt | nt | nt
CCC(=O)NC(c1ccc(OC)c(OC)c1)c1ccc2cccnc2c1O (centres undefined) | nt | i | nt | nt | nt | nt | nt | nt | nt
O=C(CN(C(=O)CSc1nnc(COc2ccccc2)o1)c1ccc(F)cc1)NC1CCCCC1 | i | i | 3.2 | i | i | i | i | i | i
CCCc1[nH]nc2c1C1(CCN(C(=O)OCc3ccccc3)CC1)C(C#N)=C(N)O2 | i | i | 2.5 | i | i | i | 8040 | i | +
COc1ccc(CN2CCN(S(=O)(=O)c3ccccc3)CC2)c(OC)c1 | i | i | 4.4 | i | i | i | 6876 | i | i
COc1cccc(Nc2ncccc2C(=O)NCc2ccccc2)c1 | i | i | 11 | i | i | 3.8 | 21276 | i | +
CCOc1ccc(-c2noc(CCC(N)=O)n2)cc1OCC | i | i | 11.3 | i | nt | nt | 16532 | i | +
c1ccc2nc3c(nc2c1)c1ccccc1n3CCN1CCOCC1 | i | i | 9.5 | i | i | 6.4 | 18764 | i | +
N#Cc1cc2c(nc1SCc1cccnc1)CCCCC2 | i | i | 10 | i | i | i | 23880 | i | +
Cc1nc2sc(C(c3ccccc3)N3CC(C)OC(C)C3)c(O)n2n1 (centres undefined) | i | i | i | i | i | i | nt | nt | nt
O=C(CSc1nnc(CN2C(=O)c3cccc4cccc(c34)C2=O)n1-c1ccccc1)NCc1ccco1 | nt | i | nt | nt | nt | nt | nt | nt | nt
CCn1cc(C(=O)NCc2ccc3c(c2)OCO3)c(=O)c2cc(S(=O)(=O)N3CCOCC3)ccc21 | i | i | 3.7 | i | i | i | 10664 | i | +
Cc1cc(C(F)F)n2ncc(C(=O)NCc3ccccc3C(F)(F)F)c2n1 | i | i | 5.3 | i | i | i | 8576 | nt | +
COc1ccc2nc(NC(=O)c3ccc(C#N)cc3)sc2c1 | nt | i | nt | nt | nt | nt | nt | nt | nt
CCOC(=O)c1ccc(N2C(=O)C(O)=C(C(C)=O)C2c2ccc(O)c(OC)c2)cc1 (centres undefined) | i | i | 2.5 | i | i | i | i | i | i
COc1ccc(-c2ccc(=O)n(Cc3cc(=O)n4ccccc4n3)n2)cc1 | i | i | 26 | i | i | i | 20696 | i | +
